Reference: ChEMBL document CHEMBL1122545, “N2-(4-Substituted-2,6-dichlorophenyl)-N1,N1-dimethylformamidines as antihypertensive and diuretic agents” (J Med Chem, 1984)
Where “and” joins values, the source holds several entries; their conditions need not be identical. Equal values may be shown once.

Key:
Rattus norvegicus [1] = test: […] activity expressed as Na+(sodium) excreted in milli equivalents was reported for a duration of 5 hours after administration of a dose of 100 mg/Kg; type: ADME, organism-based, Urine; details: in vivo
How it was run: (§1)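 Male SH rats (Okamoto strain), 16 weeks old, dosed orally by gavage with compound dispersed in 3% starch in normal saline at 2 mL/kg. Oral normal saline load, then individual metabolism cages; 0-5 h urine collected, Na+ and K+ measured by flame photometry. Rats redosed at 24 h without the saline load. MABP and HR taken by femoral arterial puncture under local anesthetic 4 h after the second dose.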

Canis familiaris [2] = test: Antihypertensive activity in renal hypertensive dogs and fall in heart rate(HR) was reported at a time duration of 3 hour after peroral administration of 0.2 mg/Kg.; type: functional, Canis lupus familiaris
How it was run: (§2)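 Chronic phase two kidney-one clip Goldblatt renal hypertensive dogs from a standing colony, habituated to the procedure, dosed orally. Arterial blood pressure and heart rate taken by arterial puncture before dosing and repeated at 1, 3 and 5 h after dosing over a 6-h postdosing interval. Maximal falls in MABP and HR recorded.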

Canis familiaris [3] = test: Antihypertensive activity in renal hypertensive dogs and maximal fall in mean arterial blood pressure (MABP) was reported at a time duration of 0 hour after peroral administration of 1.0 mg/Kg.; type: functional, Canis lupus familiaris, Artery; how it was run: as §2
Canis familiaris [4] = test: Antihypertensive activity in renal hypertensive dogs and fall in heart rate(HR) was reported at a time duration of 0 hour after peroral administration of 0.3 mg/kg.; type: functional, Canis lupus familiaris; details: route oral; how it was run: as §2
Canis familiaris [5] = test: Antihypertensive activity in renal hypertensive dogs and maximal fall in mean arterial blood pressure (MABP) was reported at a time duration of 0 hour after peroral administration of 0.3 mg/Kg.; type: functional, Canis lupus familiaris, Artery; how it was run: as §2
Canis familiaris [6] = test: Antihypertensive activity in renal hypertensive dogs and fall in heart rate(HR) was reported at a time duration of 5 hour after peroral administration of 1.0 mg/Kg.; type: functional, Canis lupus familiaris; how it was run: as §2
Canis familiaris [7] = test: Antihypertensive activity in renal hypertensive dogs and fall in heart rate(HR) was reported at a time duration of 5 hour after peroral administration of 0.2 mg/Kg.; type: functional, Canis lupus familiaris; how it was run: as §2
Canis familiaris [8] = test: Antihypertensive activity in renal hypertensive dogs and maximal fall in mean arterial blood pressure (MABP) was reported at a time duration of 1 hour after peroral administration of 0.2 mg/Kg.; type: functional, Canis lupus familiaris, Artery; how it was run: as §2
Canis familiaris [9] = test: Antihypertensive activity in renal hypertensive dogs and maximal fall in mean arterial blood pressure (MABP) was reported at a time duration of 3 hour after peroral administration of 0.2 mg/Kg.; type: functional, Canis lupus familiaris, Artery; how it was run: as §2
Canis familiaris [10] = test: Antihypertensive activity in renal hypertensive dogs and maximal fall in mean arterial blood pressure (MABP) was reported at a time duration of 1 hour after peroral administration of 1.0 mg/Kg.; type: functional, Canis lupus familiaris, Artery; how it was run: as §2
Canis familiaris [11] = test: Antihypertensive activity in renal hypertensive dogs and maximal fall in mean arterial blood pressure (MABP) was reported at a time duration of 3 hour after peroral administration of 0.1 mg/Kg; type: functional, Canis lupus familiaris, Artery; how it was run: as §2
Canis familiaris [12] = test: Antihypertensive activity in renal hypertensive dogs and maximal fall in mean arterial blood pressure (MABP) was reported at a time duration of 0 hour after peroral administration of 0.2 mg/Kg.; type: functional, Canis lupus familiaris, Artery; how it was run: as §2
Canis familiaris [13] = test: Antihypertensive activity in renal hypertensive dogs and fall in heart rate(HR) was reported at a time duration of 0 hour after peroral administration of 1.0 mg/Kg.; type: functional, Canis lupus familiaris; how it was run: as §2
Canis familiaris [14] = test: Antihypertensive activity in renal hypertensive dogs and maximal fall in mean arterial blood pressure (MABP) was reported at a time duration of 3 hour after peroral administration of 1.0 mg/Kg.
Canis familiaris [15] = test: Antihypertensive activity in renal hypertensive dogs and fall in heart rate(HR) was reported at a time duration of 5 hour after peroral administration of 0.3 mg/Kg.; type: functional, Canis lupus familiaris; how it was run: as §2
Canis familiaris [16] = test: Antihypertensive activity in renal hypertensive dogs and fall in heart rate(HR) was reported at a time duration of 1 hour after peroral administration of 1.0 mg/Kg.; type: functional, Canis lupus familiaris; how it was run: as §2
Canis familiaris [17] = test: Antihypertensive activity in renal hypertensive dogs and fall in heart rate(HR) was reported at a time duration of 0 hour after peroral administration of 0.2 mg/Kg.; type: functional, Canis lupus familiaris; how it was run: as §2
Canis familiaris [18] = test: Antihypertensive activity in renal hypertensive dogs and maximal fall in mean arterial blood pressure (MABP) was reported at a time duration of 1 hour after peroral administration of 0.1 mg/Kg.; type: functional, Canis lupus familiaris, Artery; how it was run: as §2
Canis familiaris [19] = test: Antihypertensive activity in renal hypertensive dogs and fall in heart rate(HR) was reported at a time duration of 3 hour after peroral administration of 1.0 mg/Kg.; type: functional, Canis lupus familiaris; how it was run: as §2
Canis familiaris [20] = test: Antihypertensive activity in renal hypertensive dogs and maximal fall in mean arterial blood pressure (MABP) was reported at a time duration of 5 hour after peroral administration of 0.3 mg/Kg; type: functional, Canis lupus familiaris, Artery
How it was run: (§3)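 Chronic-phase two kidney-one clip Goldblatt renal hypertensive dogs from a standing colony, habituated to the procedure. Mean arterial pressure and heart rate taken by direct arterial puncture before dosing and again 1, 3 and 5 h after oral dosing; maximal fall recorded over the 6-h postdosing interval.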

Canis familiaris [21] = test: Antihypertensive activity in renal hypertensive dogs and fall in heart rate(HR) was reported at a time duration of 1 hour after peroral administration of 0.3 mg/Kg.; type: functional, Canis lupus familiaris; how it was run: as §2
Canis familiaris [22] = test: Antihypertensive activity in renal hypertensive dogs and maximal fall in mean arterial blood pressure (MABP) was reported at a time duration of 5 hour after peroral administration of 1.0 mg/Kg.; type: functional, Canis lupus familiaris, Artery; how it was run: as §3
Canis familiaris [23] = test: Antihypertensive activity in renal hypertensive dogs and fall in heart rate(HR) was reported at a time duration of 1 hour after peroral administration of 0.2 mg/kg.; type: functional, Canis lupus familiaris; details: route oral; how it was run: as §2
Canis familiaris [24] = test: Antihypertensive activity in renal hypertensive dogs and fall in heart rate(HR) was reported at a time duration of 3 hour after peroral administration of 0.1 mg/kg; type: functional, Canis lupus familiaris; details: route oral; how it was run: as §2
Canis familiaris [25] = test: Antihypertensive activity in renal hypertensive dogs and maximal fall in mean arterial blood pressure (MABP) was reported at a time duration of 0 hour after peroral administration of 0.1 mg/Kg; type: functional, Canis lupus familiaris, Artery; how it was run: as §2
Canis familiaris [26] = test: Antihypertensive activity in renal hypertensive dogs and fall in heart rate(HR) was reported at a time duration of 3 hour after peroral administration of 0.3 mg/Kg.; type: functional, Canis lupus familiaris; how it was run: as §2
Canis familiaris [27] = test: Antihypertensive activity in renal hypertensive dogs and maximal fall in mean arterial blood pressure (MABP) was reported at a time duration of 5 hour after peroral administration of 0.2 mg/Kg.; type: functional, Canis lupus familiaris, Artery; how it was run: as §2
Canis familiaris [28] = test: Antihypertensive activity in renal hypertensive dogs and maximal fall in mean arterial blood pressure (MABP) was reported at a time duration of 3 hour after peroral administration of 0.3 mg/Kg.; type: functional, Canis lupus familiaris, Artery; how it was run: as §2
Canis familiaris [29] = test: Antihypertensive activity in renal hypertensive dogs and fall in heart rate(HR) was reported at a time duration of 1 hour after peroral administration of 0.1 mg/kg.; type: functional, Canis lupus familiaris; details: route oral; how it was run: as §2
Canis familiaris [30] = test: Antihypertensive activity in renal hypertensive dogs and maximal fall in mean arterial blood pressure (MABP) was reported at a time duration of 1 hour after peroral administration of 0.3 mg/Kg.; type: functional, Canis lupus familiaris, Artery; how it was run: as §2
Rattus norvegicus [31] = test: Antihypertensive activity determined as heart rate in SH rats, was reported at a dose of 100 mg/Kg; type: functional; how it was run: as §1
Canis familiaris [32] = test: Antihypertensive activity in renal hypertensive dogs and fall in heart rate(HR) was reported at a time duration of 5 hour after peroral administration of 0.1 mg/Kg; type: functional, Canis lupus familiaris; how it was run: as §2
Rattus norvegicus [33] = test: […] activity expressed as K(+) (potassium) excreted in milli equivalents was reported for a duration of 5 hours after administration of a dose of 100 mg/Kg.; type: ADME, organism-based, Urine; details: in vivo; how it was run: as §1
Rattus norvegicus [34] = test: Antihypertensive activity in SH rats, and mean arterial blood pressure was reported at a dose of 100 mg/Kg; type: functional, Artery; how it was run: as §1
Canis familiaris [35] = test: Antihypertensive activity in renal hypertensive dogs and fall in heart rate(HR) was reported at a time duration of 0 hour after peroral administration of 0.1 mg/Kg.; type: functional, Canis lupus familiaris; how it was run: as §2
Rattus norvegicus [36] = test: Diuretic activity was determined expressed as volume of urine excreted in mL was reported at a dose of 100 mg/Kg; type: ADME, organism-based; details: in vivo; how it was run: as §1
Rattus norvegicus [37] = test: Antihypertensive activity determined as heart rate in SH rats, was reported at a dose of 25 mg/Kg; type: functional; how it was run: as §1
Rattus norvegicus [38] = test: Diuretic activity was determined in SH rats expressed as K(+) (potassium) excreted in milli equivalents was reported for a duration of 5 hours after administration of a dose of 25 mg/Kg; type: ADME, organism-based, Urine; details: in vivo; how it was run: as §1
Rattus norvegicus [39] = test: Antihypertensive activity in SH rats, and mean arterial blood pressure was reported at a dose of 25 mg/Kg; type: functional, Artery; how it was run: as §1
[40] = Diuretic activity was determined expressed as volume of urine excreted in mL was reported at a dose of 25 mg/Kg; type: ADME; details: in vivo; how it was run: as §1
[41] = Diuretic activity was determined expressed as Na+(sodium) excreted in milli equivalents was reported for a duration of 5 hours after administration of a dose of 25 mg/Kg; type: ADME, Urine; details: in vivo; how it was run: as §1

With `CN(C)/C=N/c1c(Cl)cc(NCc2ccc(N(C)C)cc2Cl)cc1Cl` the Diuretic activity (Rattus norvegicus [1]) was 1.89 m equiv, the HR (Canis familiaris [2]) was 58 bpm and the MABP (Canis familiaris [3]) was 140 mmHg. The HR (Canis familiaris [4]) was 94 bpm, the MABP (Canis familiaris [5]) was 148 mmHg and the HR (Canis familiaris [6]) was 66 bpm. The HR (Canis familiaris [7]) was 65 bpm, the MABP (Canis familiaris [8]) was 123 mmHg and the MABP (Canis familiaris [9]) was 129 mmHg. The MABP (Canis familiaris [10]) was 108 mmHg, the MABP (Canis familiaris [11]) was 135 mmHg and 144 mmHg and the MABP (Canis familiaris [12]) was 152 mmHg. The HR (Canis familiaris [13]) was 110 bpm, the MABP (Canis familiaris [14]) was 114 mmHg and the HR (Canis familiaris [15]) was 60 bpm. It also gave an HR (Canis familiaris [16]) of 60 bpm, an HR (Canis familiaris [17]) of 79 bpm and an MABP (Canis familiaris [18]) of 126 mmHg. The HR (Canis familiaris [19]) was 47 bpm, the MABP (Canis familiaris [20]) was 132 mmHg and the HR (Canis familiaris [21]) was 60 bpm. The MABP (Canis familiaris [22]) was 128 mmHg, the HR (Canis familiaris [23]) was 56 bpm and the HR (Canis familiaris [24]) was 96 bpm. For the same compound, the MABP (Canis familiaris [25]) was 146 mmHg, the HR (Canis familiaris [26]) was 63 bpm and the MABP (Canis familiaris [27]) was 147 mmHg. The MABP (Canis familiaris [28]) was 128 mmHg, the HR (Canis familiaris [29]) was 100 bpm and the MABP (Canis familiaris [30]) was 111 mmHg. The HR (Rattus norvegicus [31]) was 310 beats min-1, the HR (Canis familiaris [32]) was 113 bpm and the Diuretic activity (Rattus norvegicus [33]) was 0.47 m equiv. It also gave an MABP (Rattus norvegicus [34]) of 116 mmHg, an HR (Canis familiaris [35]) of 120 bpm and a Diuretic activity (Rattus norvegicus [36]) of 22.3 mL.
`Cc1cc(N(C)C)ccc1CNc1cc(Cl)c(/N=C/N(C)C)c(Cl)c1` showed an HR (Rattus norvegicus [37]) of 270 beats min-1, a Diuretic activity (Rattus norvegicus [38]) of 0.6 m equiv and an MABP (Rattus norvegicus [39]) of 138 mmHg. For the same compound, the Diuretic activity [40] was 25.5 mL and the Diuretic activity [41] was 2.59 m equiv.
